Values after ≈ are worked out from the molar mass of the structure shown. Active and inactive are the calls of the source. The calls are words filed in the database; no cut-off is given here.
Columns and labels:
Coxsackievirus B5 = test: Antiviral activity against Human coxsackievirus B5 ATCC VR-29 infected in African green monkey Vero 76 cells assessed as reduction of virus-plaque formation after 3 days by crystal violet staining; type: functional, organism-based; details: Enterovirus B, ATCC VR-29, Vero, 72 h
In short: (§1)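 Plaque reduction: Vero-76 at 2x10^5 cells/well grown to confluent monolayers, infected 2 h at 50–100 PFU/well; after removing unadsorbed virus, overlay of D-MEM, 1% inactivated FBS, 0.75% methylcellulose with or without serial compound dilutions; 3 days at 37°C, fixed and stained with crystal violet in 50% ethanol, plaques counted; EC50 by linear regression.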

Human alphaherpesvirus 1 = test: Antiviral activity against Human herpesvirus 1 KOS ATCC VR-1493 infected in African green monkey Vero 76 cells assessed as reduction of virus-plaque formation after 3 days by crystal violet staining; type: functional, organism-based; details: Human alphaherpesvirus 1, KOS ATCC VR1493, Vero, 72 h; in short: as §1
Enterococcus faecalis = test: Antimicrobial activity against Enterococcus faecalis ATCC 29212 at 400 ug after 18 hrs by disc-diffusion method; type: functional
In short: (§2)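 Disc diffusion on Mueller-Hinton II agar per CLSI; 9 mm paper discs loaded with 400 µg compound from DMSO solution, dried, placed on agar; growth inhibition zone diameter read after 18 h at 35°C.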

[1] = Cytotoxicity against African green monkey Vero 76 cells assessed as cell viability after 48 to 96 hrs by crystal violet staining; type: cell-based; details: chlorocebus sabaeus
[2] = tested on: Staphylococcus epidermidis; test: Antimicrobial activity against Staphylococcus epidermidis ATCC 35984 at 400 ug after 18 hrs by disc-diffusion method; type: functional; details: ATCC 35984, 18 h, read-out: IZ; in short: as §2
[3] = tested on: Mycobacterium tuberculosis; test: Antimycobacterial activity against drug-sensitive Mycobacterium tuberculosis Spec. 192; type: functional
In short: (§3)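 Classical test-tube successive-dilution method in Youmans' modification of Proskauer and Beck liquid medium with 10% bovine serum. Inoculum came from 14-day cultures. DMSO stock was 10 mg/mL, diluted geometrically in medium. Tubes were incubated at 37 °C. Concentrations tested were 3.1, 6.2, 12.5, 25, 50 and 100 µg/ml. MIC is the minimum concentration inhibiting growth relative to compound-free tubes.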

Enterococcus hirae = test: Antimicrobial activity against Enterococcus hirae ATCC 10541 at 400 ug after 18 hrs by disc-diffusion method; type: functional; details: for zone of inhibition at 400 µg/disc: ATCC 10541, 18 h, read-out: IZ; in short: as §2
[4] = tested on: Mammalian orthoreovirus 1; test: Antiviral activity against Reovirus type-1 ATCC VR-214 infected in BHK cells assessed as protection against virus-induced cytopathogenicity after 3 to 4 days by MTT assay; type: functional, cell-based; details: Mammalian orthoreovirus 1, ATCC VR-214, BHK
In short: (§4)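 Cells seeded in 96-well plates (BHK 5x10^4, MDBK 3x10^4 cells/well), grown overnight to confluence, infected at m.o.i. 0.01 (BHK for Reo-1, MDBK for BVDV); serial compound dilutions in maintenance medium with 0.5% inactivated FBS added after 1 h; viability by MTT after 3–4 days at 37°C; EC50 for 50% protection by linear regression.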

Bacillus subtilis = test: Antimicrobial activity against Bacillus subtilis ATCC 6633 at 400 ug after 18 hrs by disc-diffusion method; type: functional; details: ATCC 6633, 18 h, read-out: IZ; in short: as §2
Staphylococcus aureus [5] = test: Antimicrobial activity against Staphylococcus aureus ATCC 25923 at 400 ug after 18 hrs by disc-diffusion method; type: functional; details: ATCC 25923, 18 h, read-out: IZ; in short: as §2
[6] = Antiviral activity against Bovine viral diarrhea virus 1-NADL ATCC VR-534 infected in MDBK cells assessed as protection against virus-induced cytopathogenicity after 3 to 4 days by MTT assay; type: functional, cell-based; details: Bovine viral diarrhea virus isolates and strains, ATCC VR-534, MDBK; in short: as §4
Staphylococcus aureus [7] = test: Antimicrobial activity against Staphylococcus aureus NCTC 4163 after 18 hrs by twofold serial microdilution method; type: functional; details: NCTC 4163, 18 h
Yellow fever virus = test: Antiviral activity against Yellow fever virus 17D infected in BHK cells assessed as protection against virus-induced cytopathogenicity after 3 to 4 days by MTT assay; type: functional, cell-based
Staphylococcus aureus [8] = test: Antimicrobial activity against Staphylococcus aureus NCTC 4163 at 400 ug after 18 hrs by disc-diffusion method; type: functional; details: NCTC 4163, 18 h, read-out: IZ; in short: as §2
[9] = Cytotoxicity against human MT4 cells; type: cell-based
[10] = tested on: Vesicular stomatitis virus; test: Antiviral activity against Vesicular stomatitis virus ATCC VR 1540 infected in African green monkey Vero 76 cells assessed as reduction of virus-plaque formation after 2 days by crystal violet staining; type: functional, organism-based; details: ATCC VR 1540, Vero, 48 h
[11] = tested on: Mycobacterium tuberculosis; test: Antimycobacterial activity against Mycobacterium tuberculosis H37Rv ATCC 25618; type: functional; in short: as §3
[12] = tested on: Staphylococcus epidermidis; test: Antimicrobial activity against Staphylococcus epidermidis ATCC 12228 after 18 hrs by twofold serial microdilution method; type: functional; details: ATCC 12228, 18 h
Micrococcus luteus [13] = test: Antimicrobial activity against Micrococcus luteus ATCC 9341 at 400 ug after 18 hrs by disc-diffusion method; type: functional; details: ATCC 9341, 18 h, read-out: IZ; in short: as §2
Staphylococcus aureus [14] = test: Antimicrobial activity against Staphylococcus aureus ATCC 6538 at 400 ug after 18 hrs by disc-diffusion method; type: functional; details: ATCC 6538, 18 h, read-out: IZ; in short: as §2
Proteus vulgaris = test: Antimicrobial activity against Proteus vulgaris NCTC 4635 at 400 ug after 18 hrs by disc-diffusion method; type: functional; in short: as §2
Bacillus cereus = test: Antimicrobial activity against Bacillus cereus ATCC 11778 at 400 ug after 18 hrs by disc-diffusion method; type: functional; details: ATCC 11778, 18 h, read-out: IZ; in short: as §2
Vaccinia virus = test: Antiviral activity against Human Vaccinia virus ATCC VR-1549 infected in African green monkey Vero 76 cells assessed as reduction of virus-plaque formation after 3 days by crystal violet staining; type: functional, organism-based; details: Orthopoxvirus vaccinia, ATCC VR-1549, Vero, 72 h
Staphylococcus aureus [15] = test: Antimicrobial activity against Staphylococcus aureus ATCC 29213 at 400 ug after 18 hrs by disc-diffusion method; type: functional; details: ATCC 29213, 18 h, read-out: IZ; in short: as §2
[16] = tested on: Staphylococcus epidermidis; test: Antimicrobial activity against Staphylococcus epidermidis ATCC 12228 at 400 ug after 18 hrs by disc-diffusion method; type: functional; details: ATCC 12228, 18 h, read-out: IZ; in short: as §2
Micrococcus luteus [17] = test: Antimicrobial activity against Micrococcus luteus ATCC 10240 at 400 ug after 18 hrs by disc-diffusion method; type: functional; details: ATCC 10240, 18 h, read-out: IZ; in short: as §2
Staphylococcus aureus [18] = test: Antimicrobial activity against Staphylococcus aureus ATCC 29213 after 18 hrs by twofold serial microdilution method; type: functional; details: ATCC 29213, 18 h
[19] = tested on: Staphylococcus epidermidis; test: Antimicrobial activity against Staphylococcus epidermidis ATCC 35984 after 18 hrs by twofold serial microdilution method; type: functional; details: ATCC 35984, 18 h
Staphylococcus aureus [20] = test: Antimicrobial activity against Staphylococcus aureus ATCC 25923 after 18 hrs by twofold serial microdilution method; type: functional; details: ATCC 25923, 18 h
[21] = tested on: Human immunodeficiency virus 1; test: Antiviral activity against HIV1 3B infected in human MT4 cells assessed as protection against virus-induced cytopathogenicity by MTT assay; type: functional, organism-based; details: Human immunodeficiency virus 1, 3B
[22] = Cytotoxicity against BHK cells assessed as cell viability after 48 to 96 hrs by MTT assay; type: cell-based, Mesocricetus auratus; details: hamster
[23] = Cytotoxicity against bovine MDBK cells assessed as cell viability after 48 to 96 hrs by MTT assay; type: cell-based, Bos taurus; details: cattle
Staphylococcus aureus [24] = test: Antimicrobial activity against Staphylococcus aureus ATCC 6538 after 18 hrs by twofold serial microdilution method; type: functional; details: ATCC 6538, 18 h
Poliovirus 1 = test: Antiviral activity against Poliovirus type 1 ATCC VR-1562 infected in African green monkey Vero 76 cells assessed as reduction of virus-plaque formation after 2 days by crystal violet staining; type: functional, organism-based; details: Enterovirus C, ATCC VR-1562, Vero, 48 h

| Structure (SMILES) | EC50 (Coxsackievirus B5) [µM] | EC50 (Human alphaherpesvirus 1) [µM] | CC50 [1] [µM] | zone of inhibition at 400 µg/disc [2] [mm] | MIC [3] [µg/mL] | EC50 [4] [µM] | zone of inhibition at 400 µg/disc (Bacillus subtilis) [mm] | zone of inhibition at 400 µg/disc (Staphylococcus aureus [5]) [mm] | EC50 [6] [µM] | MIC (Staphylococcus aureus [7]) [µg/mL] | EC50 (Yellow fever virus) [µM] | zone of inhibition at 400 µg/disc (Staphylococcus aureus [8]) [mm] | CC50 [9] [µM] | EC50 [10] [µM] | MIC [11] [µg/mL] | MIC [12] [µg/mL] | zone of inhibition at 400 µg/disc (Micrococcus luteus [13]) [mm] | zone of inhibition at 400 µg/disc (Staphylococcus aureus [14]) [mm] | zone of inhibition at 400 µg/disc (Bacillus cereus) [mm] | EC50 (Vaccinia virus) [µM] | also measured |
| --- | --- | --- | --- | --- | --- | --- | --- | --- | --- | --- | --- | --- | --- | --- | --- | --- | --- | --- | --- | --- | --- |
| C=C(C)CNC(=S)Nc1cccc(C(F)(F)F)c1 | > 100 | > 100 | > 100 | 13 | 100 (≈ 365 µM) | > 100 | 16 | 18 | > 100 | 64 (≈ 233 µM) | > 100 | 20 | 43 | > 100 | > 100 | 64 (≈ 233 µM) | 20 | 18 | 16 | > 100 | inhibition zone (IZ) (Enterococcus faecalis): inactive; inhibition zone (IZ) (Enterococcus hirae): inactive; inhibition zone (IZ) (Proteus vulgaris): inactive; zone of inhibition at 400 µg/disc (Staphylococcus aureus [15]): 17 mm; zone of inhibition at 400 µg/disc [16]: 17 mm; zone of inhibition at 400 µg/disc (Micrococcus luteus [17]): 16 mm; MIC (Staphylococcus aureus [18]): 64 µg/mL (≈ 233 µM); MIC [19]: 64 µg/mL (≈ 233 µM); MIC (Staphylococcus aureus [20]): 64 µg/mL (≈ 233 µM); EC50 [21]: > 43 µM; CC50 [22]: > 100 µM; CC50 [23]: > 100 µM; MIC (Staphylococcus aureus [24]): 64 µg/mL (≈ 233 µM); EC50 (Poliovirus 1): > 100 µM |
| FC(F)(F)c1cccc(NC(=S)Nc2ccccc2)c1 | > 39 | > 39 | 39 | 23 | 50 (≈ 169 µM) | > 41 | 21 | 23 | > 49 | 16 (≈ 54 µM) | > 41 | 24 | 39 | > 39 | 50 (≈ 169 µM) | 32 (≈ 108 µM) | 24 | 21 | 22 | > 39 | zone of inhibition at 400 µg/disc (Enterococcus faecalis; ATCC 29212, 18 h, read-out: IZ): 15 mm; zone of inhibition at 400 µg/disc (Enterococcus hirae): 25 mm; zone of inhibition at 400 µg/disc (Proteus vulgaris; NCTC 4635, 18 h, read-out: IZ): 11 mm; zone of inhibition at 400 µg/disc (Staphylococcus aureus [15]): 23 mm; zone of inhibition at 400 µg/disc [16]: 23 mm; zone of inhibition at 400 µg/disc (Micrococcus luteus [17]): 22 mm; MIC (Staphylococcus aureus [18]): 16 µg/mL (≈ 54 µM); MIC [19]: 16 µg/mL (≈ 54 µM); MIC (Staphylococcus aureus [20]): 16 µg/mL (≈ 54 µM); EC50 [21]: > 39 µM; CC50 [22]: 41 µM; CC50 [23]: 49 µM; MIC (Staphylococcus aureus [24]): 16 µg/mL (≈ 54 µM); EC50 (Poliovirus 1): > 39 µM |
| CCNC(=S)Nc1cccc(C(F)(F)F)c1 | > 100 | > 100 | > 100 | 13 | > 100 | > 100 | 15 | 15 | > 100 | 256 (≈ 1030 µM) | > 100 | 14 | > 100 | > 100 | > 100 | 256 (≈ 1030 µM) | 13 | 14 | 15 | > 100 | inhibition zone (IZ) (Enterococcus faecalis): inactive; zone of inhibition at 400 µg/disc (Enterococcus hirae): 13 mm; inhibition zone (IZ) (Proteus vulgaris): inactive; zone of inhibition at 400 µg/disc (Staphylococcus aureus [15]): 19 mm; zone of inhibition at 400 µg/disc [16]: 14 mm; zone of inhibition at 400 µg/disc (Micrococcus luteus [17]): 13 mm; MIC (Staphylococcus aureus [18]): 256 µg/mL (≈ 1030 µM); MIC [19]: 512 µg/mL (≈ 2060 µM); MIC (Staphylococcus aureus [20]): 128 µg/mL (≈ 516 µM); EC50 [21]: > 100 µM; CC50 [22]: > 100 µM; CC50 [23]: > 100 µM; MIC (Staphylococcus aureus [24]): 256 µg/mL (≈ 1030 µM); EC50 (Poliovirus 1): > 100 µM |
